In brackets after ≈: the same amount, converted by molar mass. Activity calls are given as the source filed them. The rule behind the calls is not given here.

In test [1] the test system is A549. Put plainly: Cytotoxicity against human A549 cells after 4 days by coulter counter analysis. The test is classed as cell-based. The settings on record: A549, 96 h.
Test [2] relates to Mycobacterium tuberculosis. Put plainly: Antimycobacterial activity against Mycobacterium tuberculosis H37Ra ATCC 25177 after 5 days by resazurin reduction assay. The settings on record: H37Ra ATCC 25177, 120 h. It counts as functional, organism-based. An outline of the steps: (§1)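 M. tuberculosis H37Ra grown at 37 °C in 7H9 with OADC, 0.5% glycerol, 0.05% Tween-80 for about 14 days to mid-exponential phase (OD600 0.4−0.8). Diluted to OD600 0.001 (about 2 × 10^4 CFU/ml) in 7H9S with 0.5% DMSO and exposed to serially diluted compounds. Incubated 5 days at 37 °C, then resazurin added. Fluorescence (ex 530/em 580 nm) read 30 h later. Signal normalised to no-inhibitor and no-bacteria controls to give IC50.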

Test [3] in a line: Inhibition of Escherichia coli XGPRT expressed in Escherichia coli SPhi606 using guanine as substrate by spectrophotometric analysis. An outline of the steps:
(§2)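 Enzymes (wild-type XGPRT, HPRT, and the XGPRT mutant lacking six flexible-loop residues) were expressed in E. coli SΦ606, purified to homogeneity and stored at −70 °C in 0.1 M Tris-HCl, 10 mM MgCl2, 1 mM DTT, pH 7.4. Ki was determined spectrophotometrically. Fixed base was 60 μM: guanine for XGPRT, hypoxanthine for HPRT. PRib-PP was varied from 14 to 1000 μM, and inhibitor from 0.1 to 140 μM.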

A short description of test [4]: Inhibition of Escherichia coli recombinant XGPRT mutant expressed in Escherichia coli SPhi606 using guanine as substrate by spectrophotometric analysis. An outline of the steps:
as §2

A short description of test [5]: Inhibition of Escherichia coli HPRT expressed in Escherichia coli SPhi606 using hypoxanthine as substrate by spectrophotometric analysis. An outline of the steps:
as §2

In test [6] the test system is Escherichia coli. Put plainly: (§3) Non-competitive inhibition of Escherichia coli HPRT expressed in Escherichia coli SPhi606 using hypoxanthine as substrate by spectrophotometric analysis in presence of PRib-PP. An outline of the steps: as §2
The test system of test [7] is Mycobacterium tuberculosis. Description: Antimycobacterial activity against Mycobacterium tuberculosis H37Ra ATCC 25177 at >= 250 uM after 5 days by resazurin reduction assay. It counts as functional, organism-based. An outline of the steps: as §1
A general note: The colour change of resazurin is a common sign of viable cells or microbes.

The nature of test [8]: Selectivity index, ratio of EC50 for human A549 cells to MIC50 for Mycobacterium tuberculosis H37Ra ATCC 25177. The test is classed as functional.
The nature of test [9]: Binding affinity to Escherichia coli XGPRT.
For test [10], the system named is Escherichia coli. Description: Competitive inhibition of Escherichia coli XGPRT expressed in Escherichia coli SPhi606 using guanine as substrate by spectrophotometric analysis in presence of PRib-PP. An outline of the steps: as §2
A short description of test [11]: Competitive inhibition of Escherichia coli XGPRT expressed in Escherichia coli SPhi606 using guanine as substrate by spectrophotometric analysis in presence of pyrophosphate. An outline of the steps:
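Ki was determined spectrophotometrically on purified XGPRT expressed in E. coli SΦ606, with guanine fixed at 60 μM. PRib-PP was varied from 14 to 1000 μM, and inhibitor from 0.1 to 140 μM. Pyrophosphate (33 μM) was added to the assay mixture along with the inhibitor.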

The nature of test [12]: as §3. An outline of the steps:
as §2

By EC50 is commonly meant the concentration at which the effect is half-maximal. A higher EC50 goes with a less potent agent. The term IC50 denotes the concentration that inhibits the measured activity by half. Low values mean inhibition by little substance, high ones a need for much substance. The term MIC99 denotes an inhibitory concentration at the 99% level, which refers to growth in some studies and to a panel of isolates in others. A low value points to higher susceptibility. `CCOC(=O)[C@H](Cc1ccccc1)NP(=O)(COCC(COCP(=O)(N[C@@H](Cc1ccccc1)C(=O)OCC)N[C@@H](Cc1ccccc1)C(=O)OCC)Cn1cnc2c(=O)[nH]cnc21)N[C@@H](Cc1ccccc1)C(=O)OCC`: a half-maximal response in [1] (EC50) required 100 µM. In addition, in [2], the midpoint of inhibition, the IC50, lay at 5 µM and the MIC99 worked out at 20 µM (≈ 22.3 µg/mL).
One may read the Ki as the dissociation constant of the complex between target and ligand, obtained from inhibition or displacement. `Nc1nc2c(ncn2C(COCP(=O)(O)O)C(O)COCP(=O)(O)O)c(=O)[nH]1` (centres undefined): the Ki stood at 21 µM in test [3] and 14 µM in test [4].
For the compound `O=c1[nH]cnc2c1ncn2CC(O)COCP(=O)(O)O` (centres undefined), the inhibition constant Ki was 16 µM in test [3], 73 µM in test [5] and over 200 µM in test [4]. Further, the inhibition result in test [6] was “Active”.
Regarding `Nc1nc2c(ncn2CC(COCCP(=O)(O)O)OCCP(=O)(O)O)c(=O)[nH]1` (centres undefined), the outcome in test [7] was inactive. In test [3], this compound came in with a Ki of 0.11 µM. Further, the “Selectivity Index” value in test [8] was “>=17”.
In the case of `Nc1nc2c(ncn2[C@@H]2O[C@H](COP(=O)(O)O)[C@@H](O)[C@H]2O)c(=O)[nH]1`, the values for the inhibition constant (Ki) in [9], in test [5] and in test [4] were 4.5 µM, 526 µM and 120 µM, respectively.
For `Nc1nc2c(ncn2CC(COCP(=O)(O)O)COCP(=O)(O)O)c(=O)[nH]1`, the outcome in [7] was inactive. The results for the Ki in test [3] and in test [4] were 0.01 µM and 0.24 µM, respectively. Besides, in test [8], the “Selectivity Index” value is “>=17”.
As for `O=c1[nH]cnc2c1ncn2CC(COCP(=O)(O)O)COCP(=O)(O)O`, the result in test [7] was inactive. The inhibitory constant (Ki) in test [5] came out at 0.8 µM. In test [8], the “Selectivity Index” value was 4.
The compound `CCOC(=O)[C@H](Cc1ccccc1)NP(=O)(COCC(COCP(=O)(N[C@@H](Cc1ccccc1)C(=O)OCC)N[C@@H](Cc1ccccc1)C(=O)OCC)Cn1cnc2c(=O)[nH]c(N)nc21)N[C@@H](Cc1ccccc1)C(=O)OCC` came in with an EC50 in [1] of over 300 µM. In [2], the IC50 stood at 5 µM and the MIC99 came to 20 µM (≈ 22.6 µg/mL).
`Nc1nc2c(ncn2[C@@H]2CN(C(=O)CP(=O)(O)O)C[C@H]2OC(=O)CP(=O)(O)O)c(=O)[nH]1`: the inhibition entry in test [10] is “Active”. For the same compound, the figures for the Ki in test [3] and in test [4] were 0.4 µM and 2.6 µM, respectively.
For the compound `O=c1[nH]cnc2c1ncn2CCOCCP(=O)(O)O`, the inhibition constant Ki in test [3] is 1.5 µM; in test [5] it was 17 µM; in test [4], 46 µM.
The compound `CCOC(=O)[C@H](Cc1ccccc1)NP(=O)(CCOCC(Cn1cnc2c(=O)[nH]c(N)nc21)OCCP(=O)(N[C@@H](Cc1ccccc1)C(=O)OCC)N[C@@H](Cc1ccccc1)C(=O)OCC)N[C@@H](Cc1ccccc1)C(=O)OCC` (some centres undefined) gave an EC50 in test [1] of 100 µM. In addition, in [2], the IC50 was 5 µM and the MIC99 is 20 µM (≈ 22.8 µg/mL).
As to `Nc1nc2c(ncn2CCOCCP(=O)(O)O)c(=O)[nH]1`, the Ki in test [3] came out at 0.7 µM; in test [4] it was 11 µM.
In the case of `O=C(CP(=O)(O)O)N1CC[C@@H](n2cnc3c(=O)[nH]cnc32)C1`, the inhibitory constant (Ki) in [3] is over 200 µM; in [5], 35 µM; in [4], over 200 µM.
Turning to `Nc1nc2c(ncn2[C@@H]2CN(C(=O)CP(=O)(O)O)C[C@@H]2O)c(=O)[nH]1`, the Ki in test [3] and in test [4] was over 250 µM in each case.
As to `Nc1nc2c(ncn2CC(O)COCP(=O)(O)O)c(=O)[nH]1` (centres undefined), the Ki in test [11] was 0.32 µM; in test [5], over 700 µM; in test [12] it was 35 µM; in [4], at least 3 µM.
Take `Nc1nc2c(ncn2[C@H]2CN(C(=O)CP(=O)(O)O)C[C@H]2O)c(=O)[nH]1`: the inhibition entry in test [10] was “Active”. Moreover, the inhibition constant (Ki) was 2.2 µM in test [3] and 3 µM in [4].
For `O=c1[nH]cnc2c1ncn2C(COCP(=O)(O)O)COCP(=O)(O)O`, the affinity in test [3], expressed as Ki, was 73 µM.
`CC(C)(C)C(=O)SCCOP(=O)(CC(=O)N1CC[C@H](n2cnc3c(=O)[nH]c(N)nc32)C1)OCCSC(=O)C(C)(C)C` showed a half-maximal effective concentration (EC50) in test [1] of over 300 µM. In [2], this compound gave an IC50 of 5 µM and an MIC99 of 20 µM (≈ 12.6 µg/mL).
For `Nc1nc2c(ncn2C(COCP(=O)(O)O)COCP(=O)(O)O)c(=O)[nH]1`, the results for the inhibitory constant (Ki) in [3] and in [4] were 3 µM and 16 µM, respectively.
As to `Nc1nc2c(ncn2[C@H]2CCN(C(=O)CP(=O)(O)O)C2)c(=O)[nH]1`, the inhibition entry in test [10] was “Active”. The result in test [7] was inactive. In addition, the inhibitory constant (Ki) in test [3] worked out at 0.23 µM; in test [4] it was 3 µM. The “Selectivity Index” value in test [8] is “>=17”.

(Values after ChEMBL document CHEMBL2417550, “Inhibition of the Escherichia coli 6-oxopurine phosphoribosyltransferases by nucleoside phosphonates: potential for new antibacterial agents” (J Med Chem, 2013).)
